Shown are actives, neighbours in structure and some others; about 3.5% of the full set was active somewhere.
Thrombin inh = blocks human thrombin protease activity; P00734; alpha-thrombin, Boc-VPR-AMC fluorogenic substrate cleavage; inhibition, % at 5 µM; 220,000 compounds, 0.26% hits; AID 1046;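 active = inhibition at or above 40%; inactive = inhibition below 40%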;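 also: 0% = enzyme with no compound and 100% = wells without enzyme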
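Test system: human alpha-thrombin protein / Dosing: one concentration per compound, 5 µM, with 0.2% DMSO / Medium: pH 7.5 Tris-saline with Tween 20 / Benchmarks: no-compound enzyme wells and no-enzyme blanks / Read-out basis: percent inhibition of thrombin substrate cleavage / Timing: reaction at room temperature / Measured by: fluorescence, ex 355 nm, em 460 nm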
FXIa inh = blocks human coagulation factor XIa protease activity | P03951 | purified FXIa, Boc-Glu-Ala-Arg-AMC fluorogenic substrate | inhibition, % at 5 µM | 220,000 compounds, 0.14% hits;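 active = inhibition of at least 40%; inactive = inhibition below 40%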;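 also: fluorescence of freed AMC excited at 355 nm; 0% = enzyme without compound and 100% = no enzyme blank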
STAT3 act-1 = increases IL-6 driven STAT3 reporter signal. U3A cells, IL-6 STAT3-luciferase reporter, luminescence; 100% = signal with IL-6 EC80 alone. activation (% of control), % at 5.6 µM. AID 871. 190,000 compounds, 0.91% hits;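 active = activation above the screen-wide mean of compound activation plus 3 SD, cut at about 130% in these data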;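 also: 0% = background luminescence of wells with medium and substrate only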
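Material: STAT3-luciferase reporter U3A cells; Probe or stimulus: IL-6 (33 ng/mL); Incubation: compound pre-incubation 1 h before IL-6, then 6 h stimulation at 37 °C; Technique: luminescence from STAT3-driven luciferase reporter; Evaluation: % activation versus median of IL-6-stimulated wells; Controls: IL-6-only high control.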
AHR activator = activates the human aryl hydrocarbon receptor | P35869 | 320,000 compounds, 2.5% hits | AHR-responsive luciferase reporter cells, luminescence | AID 2796 | activation, % at 5 µM; in the data active = activation above about 47%;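 also: 0% = vehicle wells and 100% = reference agonist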
FXIIa inh = factor XIIa (human) inhibition. P00748. purified FXIIa, Boc-QGR-AMC fluorogenic substrate, 2 h. inhibition, % at 5 µM. 220,000 compounds, 0.3% hits. AID 800; in the data active = inhibition above about 40%;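 also: 0% = enzyme with no compound and 100% = blank without enzyme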
Target sequence (P00748 20-372 limits assumed): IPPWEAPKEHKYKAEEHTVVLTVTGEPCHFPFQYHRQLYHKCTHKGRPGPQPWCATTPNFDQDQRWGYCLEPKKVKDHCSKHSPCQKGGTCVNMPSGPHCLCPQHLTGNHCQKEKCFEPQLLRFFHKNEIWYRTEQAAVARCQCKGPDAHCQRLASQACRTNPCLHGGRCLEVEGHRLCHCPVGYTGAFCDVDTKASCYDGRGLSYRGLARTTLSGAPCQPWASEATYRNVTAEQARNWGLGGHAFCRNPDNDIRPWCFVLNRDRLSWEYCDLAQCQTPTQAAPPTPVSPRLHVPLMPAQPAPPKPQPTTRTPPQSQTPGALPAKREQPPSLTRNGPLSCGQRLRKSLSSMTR
Target sequence (P00748 373-615 limits assumed): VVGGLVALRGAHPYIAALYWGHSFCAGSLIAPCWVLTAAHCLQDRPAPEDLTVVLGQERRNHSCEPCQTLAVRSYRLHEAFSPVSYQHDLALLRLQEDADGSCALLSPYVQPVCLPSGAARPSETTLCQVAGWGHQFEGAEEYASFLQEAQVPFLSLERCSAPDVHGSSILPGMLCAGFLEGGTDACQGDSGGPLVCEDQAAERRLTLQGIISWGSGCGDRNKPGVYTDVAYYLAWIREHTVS
KLK5 inh = kallikrein 5 (human) inhibition; Q9Y337; recombinant hK5, fluorogenic AMC substrate cleavage; inhibition, % at 5 µM; 210,000 compounds, 0.59% hits; AID 873;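 active = inhibition of 40% or more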;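 also: 0% = enzyme controls without compound and 100% = no-enzyme blanks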
STAT3 act-2 = STAT3 activation, confirmation assay | shares compounds with STAT3 act-1 | U3A STAT3-luciferase reporter, IL-6 potentiation, luminescence; U3A cells lack STAT1; 100 means same as IL-6 alone | potentiation (% of control), % at 5.7 µM | 1,200 compounds, 64% hits;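 active = percent activation of the STAT3 luciferase reporter above a set limit taken from the earlier primary screen, cut at about 130% in these data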;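 also: 0% = background signal of medium plus substrate and 100% = median of IL-6 with DMSO wells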
NFkB act STAT3ct = activates NF-kappaB, counter-screen to STAT3 activators. activation (% of control), % at 5.7 µM. AID 1309. 1,200 compounds, 11% hits. shares compounds with STAT3 act-1. human cells, NF-kappaB reporter activation; in the data active = activation above about 120%;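 also: reporter induced by TNF-alpha stimulation; 100% = median of stimulated DMSO wells and 0% = no signal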
STAT1 act = counter-screen for STAT3 activators: STAT1 activation | shares compounds with STAT3 act-1 | NIH 3T3 STAT1-luciferase reporter, IFN-gamma, luminescence | activation (% of control), % at 5.7 µM | 1,200 compounds, 13% hits;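 active = activation above the solvent-only control well mean plus 3 SD, set per screening run, cut at about 120% in these data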;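 also: 100% = IFN-gamma with DMSO median signal so 100% means no change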
* = called active by the depositor; x = no result given.

SMILES | Thrombin inh | FXIa inh | STAT3 act-1 | AHR activator | FXIIa inh | KLK5 inh | STAT3 act-2 | NFkB act STAT3ct | STAT1 act
O=C(CCN1CCOCC1)N1CCc2c([nH]c3ccccc23)C1c1cccc(Cl)c1 (stereo unspecified) | -9 | 6 | 142* | 24 | 10 | 5 | 172* | 110 | 87
COc1ccc(C2c3[nH]c4ccccc4c3CCN2C(=O)c2cc3ncccn3n2)c(F)c1 (stereo unspecified) | -12 | -6 | 146* | 22 | 6 | -2 | 149* | 100 | 100
O=C(CSCc1c(Cl)cccc1Cl)N1CCOCC1 | -3 | 0 | 101 | -7 | 4 | x | x | x | x
COC(C[C@@H]1O[C@H]1[C@H](O)[C@@H](C)OCc1ccccc1)OC | x | x | x | 1 | x | x | x | x | x
CCCN1CCN(CC(O)COC(c2ccc(OC)cc2)c2ccc(OC)cc2)CC1 (stereo unspecified) | x | x | x | 0 | x | x | x | x | x
COc1cc(/C=C2\NC(=S)N(C)C2=O)ccc1OCc1cccc(F)c1 | x | x | x | 5 | x | x | x | x | x
COC(=O)c1onc(-c2c(Cl)cccc2Cl)c1C(=O)OC | -2 | 3 | x | 2 | 6 | -2 | x | x | x
Oc1ccc2ccccc2c1/C=N/c1nc2c(s1)CCCC2 | 0 | 8 | 154* | 15 | 13 | -7 | 136* | 104 | 94
COc1nc2c(C)cccc2cc1-c1noc(-c2ccco2)n1 | -3 | -5 | 163* | 33 | -1 | -14 | 144* | 109 | 99
CC1CCN(c2ccc3nnc(CCC(=O)Nc4cccc(F)c4)n3n2)CC1 | x | x | x | -3 | x | x | x | x | x
COc1ccc2[nH]c(=O)c3c(c2c1)OC(C)(C)C=C3 | -2 | -6 | 137* | 18 | -11 | 3 | 126 | 86 | 103
CC(=O)c1sc(Nc2nc3cc4c(cc3s2)OCO4)nc1C | 4 | 1 | 94 | x | 9 | -11 | x | x | x
Cc1ccsc1C(=O)Nc1ccc(O)c(-c2nc3ccccc3s2)c1 | -4 | 0 | 104 | 46 | 4 | -4 | x | x | x
O=C1OC(Nc2ccccn2)c2ccccc21 (stereo unspecified) | 4 | 4 | 98 | 1 | 18 | 3 | x | x | x
CCOC(=O)c1c(C)oc2c1cc(O)c1ccccc12 | 1 | 2 | 145* | 20 | 13 | 16 | 152* | 101 | 97
COc1ccccc1N1CC(C(=O)Nc2ccc(N3CCOCC3)cc2)CC1=O (stereo unspecified) | x | x | x | 1 | x | x | x | x | x
CC(=O)Nc1ccccc1-c1nn[nH]n1 | -2 | -2 | 151* | 15 | 10 | 2 | 142* | 111 | 100
Cc1ccc(NC(=O)c2cnc(N3CCN(c4ccccn4)CC3)c3ccccc23)c(Br)c1 | -8 | 4 | 143* | 9 | 10 | 3 | 126 | 113 | 109
CCOc1ccccc1-n1nnnc1SCc1nc2ccccc2s1 | -2 | 0 | 166* | 25 | 14 | 6 | 156* | 119 | 128*
O=C(N/N=C/c1ccc(F)cc1)c1ccccc1 | -7 | 0 | 97 | 8 | 10 | 2 | x | x | x
O=C(N/N=C/c1ccc(O)cc1)c1cncc(Br)c1 | x | x | x | 19 | x | x | x | x | x
CCCn1c(=O)c(C(=O)Nc2ccccc2)c(O)c2ccccc21 | -3 | 2 | 137* | 16 | 6 | -10 | 122 | 103 | 100
COc1cc(OC)cc(C(=O)Oc2ccc(/C=N/Nc3nc4ccccc4s3)cc2OC)c1 | -3 | 7 | 148* | 72* | 15 | -8 | 151* | 97 | 155*
O=C(CN1CCCCC1)Nc1nnc(-c2ccc([N+](=O)[O-])cc2)s1 | 3 | -2 | 99 | 0 | 6 | 2 | x | x | x
COc1ccc(NC(=O)C(C)N=C2NS(=O)(=O)c3ccccc32)cc1S(N)(=O)=O (stereo unspecified) | x | x | x | 1 | x | x | x | x | x
CCn1c(SCc2nc3ccccc3s2)nnc1-c1cccs1 | -1 | -4 | 142* | 17 | -1 | 1 | 143* | 115 | 129*

Compound activity: PubChem BioAssay, several laboratories
